Measured values: ChEMBL document CHEMBL1641374, “Synthesis of antiproliferative flavones from calycopterin, major flavonoid of Calycopteris floribunda Lamk” (Bioorg Med Chem, 2011)

Assays:
KB [1] = assay: Cytotoxicity against human KB cells at 10^-6 M after 72 hrs by MTS assay; assay type: functional
In short: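 KB cells in D-MEM with 10% FCS were seeded at 600 cells/well and dosed 24 h later with flavone at 10^-6 M in DMSO. Controls received DMSO at 1% final. After 72 h, MTS was added for 3 h at 37 °C and A490 read in triplicate. Growth inhibition (%) = (1 − OD treated/OD control)×100.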

KB [2] = assay: Cytotoxicity against human KB cells after 72 hrs by MTS assay; assay type: functional, cell-based
HL-60 [3] = assay: Induction of apoptosis in human HL60 cells assessed as induction of caspase 3/7 activation at 100 uM relative to control; assay type: functional
In short: (§1)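 HL60 cells (20,000/well) were treated 24 and 48 h with compounds in DMSO. Vehicle and doxorubicine served as controls. Fluorescence (ex 360/em 465 nm) was followed over 3 h.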

[4] = Inhibition of sheep brain tubulin polymerization at 2x10'-5 M after 5 mins; design: species or system Ovis aries
In short: (§2)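 Sheep brain microtubule proteins were purified by two assembly/disassembly cycles (37 °C/0 °C) in 100 mM MES pH 6.6, 1 mM EGTA, 0.5 mM MgCl2. Polymerization rate was followed by turbidity at 350 nm, with deoxypodophyllotoxin as reference. Compounds were tested at ~2×10^-5 M for % inhibition, with IC50 determined for selected compounds.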

KB [5] = assay: Induction of cell cycle arrest in human KB cells assessed as accumulation at subG1 phase at 50 nM after 48 hrs by propidium iodide staining-based flow cytometry (reference value: 1.2%); assay type: functional
HL-60 [6] = assay: Induction of apoptosis in human HL60 cells assessed as viable cells at 50 nM after 48 hrs by annexin-V-PE/7-AAD staining (reference value: 97.4%); assay type: functional; conditions: HL-60, 48 h, read-out: Activity
K562 = assay: Cytotoxicity against human K562 cells after 72 hrs by MTS assay; assay type: functional, cell-based; conditions: K562, 72 h
HL-60 [7] = assay: Induction of apoptosis in human HL60 cells assessed as early apoptosis cells at 50 nM after24 hrs by annexin-V-PE/7-AAD staining (reference value: 2.6%); assay type: functional
HL-60 [8] = assay: Induction of apoptosis in human HL60 cells assessed as induction of caspase 3/7 activation at 100 nM relative to control; assay type: functional; in short: as §1
HL-60 [9] = assay: Induction of apoptosis in human HL60 cells assessed as late apoptosis cells at 50 nM after24 hrs by annexin-V-PE/7-AAD staining (reference value: 0.2%); assay type: functional
HT-29 = assay: Cytotoxicity against human HT-29 cells after 72 hrs by MTS assay; assay type: functional, cell-based; conditions: HT-29, 72 h
KB [10] = assay: Induction of cell cycle arrest in human KB cells assessed as accumulation at G0/G1phase at 50 nM after 48 hrs by propidium iodide staining-based flow cytometry (reference value: 66.6%); assay type: functional
HL-60 [11] = assay: Induction of apoptosis in human HL60 cells assessed as late apoptosis cells at 50 nM after 48 hrs by annexin-V-PE/7-AAD staining (reference value: 0.1%); assay type: functional
KB [12] = assay: Induction of cell cycle arrest in human KB cells assessed as accumulation at G2/M phase at 50 nM after 24 hrs by propidium iodide staining-based flow cytometry (reference value: 19.6%); assay type: functional
HepG2 = assay: Cytotoxicity against human HepG2 cells after 72 hrs by MTS assay; assay type: functional, cell-based; conditions: HepG2, 72 h
SF-268 = assay: Cytotoxicity against human SF268 cells after 72 hrs by MTS assay; assay type: functional, cell-based; conditions: SF-268, 72 h
HCT-15 = assay: Cytotoxicity against human HCT15 cells after 72 hrs by MTS assay; assay type: functional, cell-based; conditions: HCT-15, 72 h
HCT-116 = assay: Cytotoxicity against human HCT116 cells after 72 hrs by MTS assay; assay type: functional, cell-based; conditions: HCT-116, 72 h
A549 = assay: Cytotoxicity against human A549 cells after 72 hrs by MTS assay; assay type: functional, cell-based; conditions: A549, 72 h
KB [13] = assay: Induction of cell cycle arrest in human KB cells assessed as accumulation at S phase at 50 nM after 48 hrs by propidium iodide staining-based flow cytometry (reference value: 18.4%); assay type: functional
[14] = Cytotoxicity against human MCF7/R cells after 72 hrs by MTS assay; assay type: functional, cell-based; conditions: MCF7R
KB [15] = assay: Induction of cell cycle arrest in human KB cells assessed as accumulation at G0/G1phase at 50 nM after 24 hrs by propidium iodide staining-based flow cytometry (reference value: 72.9%); assay type: functional
KB [16] = assay: Induction of cell cycle arrest in human KB cells assessed as accumulation at subG1 phase at 50 nM after 24 hrs by propidium iodide staining-based flow cytometry (reference value: 0.7%); assay type: functional
HL-60 [17] = assay: Cytotoxicity against human HL60 cells after 72 hrs by MTS assay; assay type: functional, cell-based; conditions: HL-60, 72 h
KB [18] = assay: Induction of cell cycle arrest in human KB cells assessed as accumulation at G2/M phase at 50 nM after 48 hrs by propidium iodide staining-based flow cytometry (reference value: 13.8%); assay type: functional
SK-OV-3 = assay: Cytotoxicity against human SKOV3 cells after 72 hrs by MTS assay; assay type: functional, cell-based; conditions: SK-OV-3, 72 h
Ovis aries = organism: Ovis aries; assay: Inhibition of sheep brain tubulin polymerization after 5 mins; in short: as §2
HL-60 [19] = assay: Induction of apoptosis in human HL60 cells assessed as viable cells at 50 nM after24 hrs by annexin-V-PE/7-AAD staining (reference value: 97.2%); assay type: functional; conditions: read-out: Activity
KB [20] = assay: Induction of cell cycle arrest in human KB cells assessed as accumulation at S phase at 50 nM after 24 hrs by propidium iodide staining-based flow cytometry (reference value: 6.9%); assay type: functional
[21] = Cytotoxicity against human HL60R cells after 72 hrs by MTS assay; assay type: functional, cell-based; conditions: HL-60, 72 h
PC-3 = assay: Cytotoxicity against human PC3 cells after 72 hrs by MTS assay; assay type: functional, cell-based; conditions: PC-3, 72 h
OVCAR-8 = assay: Cytotoxicity against human OVCAR8 cells after 72 hrs by MTS assay; assay type: functional, cell-based; conditions: OVCAR-8, 72 h
MIA PaCa-2 = assay: Cytotoxicity against human MIAPaCa2 cells after 72 hrs by MTS assay; assay type: functional, cell-based; conditions: MIA PaCa-2, 72 h
HL-60 [22] = assay: Induction of apoptosis in human HL60 cells assessed as viable cells at 200 nM after 48 hrs by annexin-V-PE/7-AAD staining (reference value: 97.4%); assay type: functional; conditions: HL-60, 48 h, read-out: Activity
HL-60 [23] = assay: Induction of apoptosis in human HL60 cells assessed as viable cells at 200 nM after24 hrs by annexin-V-PE/7-AAD staining (reference value: 97.2%); assay type: functional; conditions: read-out: Activity
HL-60 [24] = assay: Induction of apoptosis in human HL60 cells assessed as early apoptosis cells at 200 nM after 48 hrs by annexin-V-PE/7-AAD staining (reference value: 2.5%); assay type: functional
HL-60 [25] = assay: Induction of apoptosis in human HL60 cells assessed as early apoptosis cells at 200 nM after24 hrs by annexin-V-PE/7-AAD staining (reference value: 2.6%); assay type: functional
HL-60 [26] = assay: Induction of apoptosis in human HL60 cells assessed as late apoptosis cells at 200 nM after24 hrs by annexin-V-PE/7-AAD staining (reference value: 0.2%); assay type: functional
HL-60 [27] = assay: Induction of apoptosis in human HL60 cells assessed as late apoptosis cells at 200 nM after 48 hrs by annexin-V-PE/7-AAD staining (reference value: 0.1%); assay type: functional

With `COc1ccc(-c2oc3c(OC)c(OC)c(OC)c(O)c3c(=O)c2OC)cc1C=O` as the compound, how does the Activity (KB [1]) read?
Its Activity is “<=13%”.

Which results are given for `COc1ccc(-c2oc3c(OC)c(OC)c(OC)cc3c(=O)c2OC)cc1N`?
Activity (KB [1]): 84%; IC50 (KB [2]): 0.078 µM; fold change (FC) (HL-60 [3]): 3.1; IC50 [4]: 12 µM

With `COc1ccc(-c2oc3c(OC)c(OC)c(OC)c(O)c3c(=O)c2OC)cc1-c1cc(-c2oc3c(OC)c(OC)c(OC)c(O)c3c(=O)c2OC)ccc1OC` as the compound, how does the Activity (KB [1]) read?
Its Activity is “<=13%”.

With `COc1c(I)cc(-c2oc3c(OC)c(OC)c(OC)c(O)c3c(=O)c2OC)cc1I` as the compound, how does the Activity (KB [1]) read?
Its Activity is “<=13%”.

Which Activity (KB [1]) does the source give for `COc1ccc(-c2oc3c(OC)c(OC)c(OC)c(O)c3c(=O)c2OC)cc1I` here?
The Activity was “<=13%”.

Which results are given for `COc1ccc(-c2oc3c(OC)c(OC)c(OC)c(O)c3c(=O)c2OC)cc1O`?
Activity (KB [5]): 22.2%; viability at 0.05 µM (HL-60 [6]): 30.8%; Activity (KB [1]): 96%; IC50 (K562): 0.007 µM; Activity (HL-60 [7]): 26.7%; fold change (FC) (HL-60 [8]): 5.7; Activity (HL-60 [9]): 0.8%; IC50 (HT-29): 3.14 µM; Activity (KB [10]): 27.4%; Activity (HL-60 [11]): 7.2%; Activity (KB [12]): 45.3%; IC50 (HepG2): 0.174 µM; IC50 (SF-268): 0.186 µM; IC50 (HCT-15): 0.014 µM; IC50 (HCT-116): 0.023 µM; IC50 (A549): 0.058 µM; Activity (KB [13]): 38.6%; IC50 [14]: 0.017 µM; Activity (KB [15]): 21.3%; Activity (KB [16]): 14.9%; IC50 (HL-60 [17]): 0.036 µM; Activity (KB [18]): 11.8%; IC50 (SK-OV-3): 0.022 µM; inhibition (Ovis aries): 3%; viability at 0.05 µM (HL-60 [19]): 72.4%; Activity (KB [20]): 18.5%; IC50 [21]: 0.005 µM; IC50 (PC-3): > 1 µM; IC50 (OVCAR-8): 0.04 µM; IC50 [4]: 8.9 µM; IC50 (MIA PaCa-2): 0.012 µM

For `COc1ccc(-c2oc3c(OC)c(OC)c(OC)c(O)c3c(=O)c2OC)cc1C#N`, which Activity (KB [1]) is on record?
Its Activity is “<=13%”.

With `COc1ccc(-c2oc3c(OC)c(OC)c(OC)c(O)c3c(=O)c2OC)cc1CN(C)C` as the compound, how does the Activity (KB [1]) read?
Its Activity is “<=13%”.

With `COc1ccc(-c2oc3c(OC)c(OC)c(OC)c(O)c3c(=O)c2OC)cc1[N+](=O)[O-]` as the compound, how does the Activity (KB [1]) read?
Its Activity is 13%.

Which results are given for `COc1cccc2c1C(=O)c1c(O)c3c(c(O)c1C2=O)C[C@@](O)(C(=O)CO)C[C@@H]3O[C@H]1C[C@H](N)[C@H](O)[C@H](C)O1` [DOXORUBICIN]?
viability at 0.2 µM (HL-60 [22]): 5.2%; viability at 0.2 µM (HL-60 [23]): 52.8%; Activity (HL-60 [24]): 89.2%; Activity (HL-60 [25]): 45.9%; Activity (HL-60 [26]): 1.2%; Activity (HL-60 [27]): 5.6%

Which Activity (KB [1]) does the source give for `COc1ccc(-c2oc3c(OC)c(OC)c(OC)c(O)c3c(=O)c2OC)cc1N(C)C` here?
Its Activity is 13%.

For `COc1ccc(-c2oc3c(O)c(OC)c(OC)c(O)c3c(=O)c2OC)cc1N`, which Activity (KB [1]) is on record?
Its Activity is 34%.

And the IC50 (KB [2])?
Its IC50 is > 10 µM.
